Compound activity deposited in PubChem by Sanford-Burnham Center for Chemical Genomics.
A selection: hits, their analogues and other compounds. The true share with any hit is near 0.79%.
hIAP activ: increases human intestinal alkaline phosphatase activity. 330,000 tested, 0.16% active. AID 2524. activation factor at 10 µM. P09923. purified human IAP, CDP-Star luminescence, 30 min; hits give high values; 1 = vehicle-only enzyme, 0 = enzyme-free background;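 active = activation factor of the enzyme at least 2-fold when tested at 20 µM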
Target sequence (P09923 whole entry, looked up): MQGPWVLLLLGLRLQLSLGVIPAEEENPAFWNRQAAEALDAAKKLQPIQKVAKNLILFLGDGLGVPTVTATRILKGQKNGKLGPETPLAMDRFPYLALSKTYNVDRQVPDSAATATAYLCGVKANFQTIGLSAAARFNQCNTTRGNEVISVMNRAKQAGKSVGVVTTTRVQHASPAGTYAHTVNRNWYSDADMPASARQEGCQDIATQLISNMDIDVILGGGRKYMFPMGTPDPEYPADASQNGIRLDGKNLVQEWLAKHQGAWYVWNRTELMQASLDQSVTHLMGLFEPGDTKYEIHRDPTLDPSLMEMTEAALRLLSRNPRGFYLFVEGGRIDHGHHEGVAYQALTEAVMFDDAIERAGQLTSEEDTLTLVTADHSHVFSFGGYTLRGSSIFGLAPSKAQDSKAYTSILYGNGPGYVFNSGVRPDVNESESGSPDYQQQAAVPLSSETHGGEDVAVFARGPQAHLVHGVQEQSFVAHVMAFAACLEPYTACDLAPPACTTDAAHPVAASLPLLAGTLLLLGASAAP
bIAP activator: intestinal alkaline phosphatase (bovine) activation | 200,000 tested, 0.17% active | activation factor at 20 µM | purified bovine IAP, CDP-star luminescence, 30 min; hits give high values; fold of DMSO-control signal, blank-subtracted | AID 1016;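 active = activation factor of 2 or more at 20 µM, a signal rise over negative controls twice the positive control's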
mIAP inh: mouse IAP inhibition | inhibition, % at 10 µM | 330,000 tested, 0.2% active | purified mouse IAP, CDP-Star luminescence, 30 min;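 active = inhibition of at least 40% at 10 µM in the primary screen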;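 note: plate controls were DMSO with enzyme for no effect and no enzyme wells for full effect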
mIAP activ: mouse IAP activation. 330,000 tested, 0.24% active. muIAP, CDP-Star luminescence, 30 min; hits give high values; 1 = vehicle-only enzyme signal, 0 = enzyme-free wells. activation factor at 10 µM. AID 2805;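 active = activation factor of at least 2 at 20 µM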
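also added = chemiluminescent substrate CDP-Star | test system = mouse IAP enzyme | signal = chemiluminescence readout | compound = DMSO-dissolved test compounds | incubation = 30 min at room temperature | benchmarks = DMSO wells, no-enzyme wells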
hIAP block: human IAP inhibition; P09923; purified IAP, CDP-Star luminescence, 30 min; inhibition, % at 10 µM; 330,000 tested, 0.12% active;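 active = inhibition reaching a set limit with compound at 10 µM in the primary screen, cut at about 35% in these data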;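 note: plate controls were DMSO wells with enzyme for no effect and no-enzyme buffer wells for full effect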
bIAP inh: blocks bovine intestinal alkaline phosphatase activity. purified bovine IAP, CDP-star luminescence, 30 min. inhibition, % at 20 µM. 190,000 tested, under 10 active. AID 1019;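 active = over 50% inhibition of intestinal alkaline phosphatase at 20 µM in the single-dose screen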
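System: purified bovine intestinal alkaline phosphatase (IAP) enzyme; Input: IAP diluted 1/65,000,000 in the well; Measured by: CDP-star luminescence signal; Compound dosing: 20 µM single dose; Incubation: 30 min reaction at room temperature.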
mIAP inh conf: mouse IAP inhibition confirmation; shares compounds with mIAP inh; purified mouse IAP, CDP-Star luminescence, 30 min; inhibition, % at 10 µM; 11,000 tested, 4.7% active;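 active = inhibition of at least 40% at 10 µM in either of the two replicates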;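 note: plate controls were DMSO wells with enzyme for no effect and buffer wells lacking enzyme for full effect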
An asterisk follows results filed as active.

Screening COc1ccc(CNC(=O)NCc2ccc(OC)c(OC)c2)cc1OC returned hIAP activ 1, bIAP activator 1, mIAP inh 5, mIAP activ 0.95, hIAP block -4 and bIAP inh -2.
`CC(C)(C)c1ccc(COC(=O)Nc2ccc(F)cc2)cc1` gave hIAP activ 0.93, bIAP activator 0.8, mIAP inh -15, mIAP activ 1.2, hIAP block 8 and bIAP inh 24.
O=C(Nc1nc(-c2ccco2)c(-c2ccco2)s1)c1c(F)cccc1Cl was read as hIAP activ 0.84, mIAP inh 70*, mIAP activ 0.3, hIAP block 16 and mIAP inh conf 72*.
`COc1cc(/C=C/[N+](=O)[O-])ccc1OC(=O)c1cc2ccccc2oc1=O` gave hIAP activ 1.2, mIAP inh 58*, mIAP activ 0.42, hIAP block -16 and mIAP inh conf 49*.
`CC(C)=CCc1c(O)cc2c(c1O)C(=O)CC(c1ccccc1)O2` (stereo unspecified) gave hIAP activ 0.86, mIAP inh 7, mIAP activ 0.93 and hIAP block 14.
Screening O=C(O)CCCCCCCCCCCNC(=O)NC12CC3CC(CC(C3)C1)C2 returned hIAP activ 0.97, mIAP inh -6, mIAP activ 1.1 and hIAP block 3.
Cc1cccc(-n2ncc3c2CCCC3NC(=O)CCc2cccnc2)c1C (stereo unspecified) was read as hIAP activ 1.3, mIAP inh -4, mIAP activ 1 and hIAP block -28.
O=C(CCN1C(=O)/C(=C\c2ccco2)SC1=S)Nc1ccc(C(=O)O)c(O)c1 was read as hIAP activ 1.2, mIAP inh 56*, mIAP activ 0.44, hIAP block -16 and mIAP inh conf 76*.
`C#CCOCCOCCOCCNc1nc(N2CCN(C(=O)CCCCCCCCCCNC(=O)[C@@H](CCC(=O)O)n3cc(CCCCCN)nn3)CC2)nc(N2CCN(C(=O)CCCCCCCCCCNC(=O)[C@H]([C@@H](C)CC)n3cc(CCCCCN)nn3)CC2)n1` gave hIAP activ 1, mIAP inh -120, mIAP activ 2.2*, hIAP block -2 and mIAP inh conf -176.
Cc1cc(C)c(C)c(S(=O)(=O)N2CCN(C(=O)C3CCC3)CC2)c1C was read as hIAP activ 1, mIAP inh 4, mIAP activ 0.96 and hIAP block -4.
Screening CC(=O)c1ccc(-c2ccc(/C=C(/Sc3n[nH]c(C)n3)C(=O)O)o2)cc1 returned hIAP activ 1.3, mIAP inh 26, mIAP activ 0.74 and hIAP block -26.
Nc1ccncc1N was read as hIAP activ 1.2, mIAP inh 72*, mIAP activ 0.28, hIAP block -21 and mIAP inh conf 75*.
Screening Cc1c(C)n(Cc2ccc(F)cc2)c2ccc(C(=O)NCCCN3CCOCC3)cc12 returned hIAP activ 1.6, mIAP inh -1, mIAP activ 1 and hIAP block -58.
`Cn1cnnc1SCC(=O)Nc1ncc([N+](=O)[O-])s1` gave hIAP activ 1.2, mIAP inh 41*, mIAP activ 0.59, hIAP block -24 and mIAP inh conf 51*.
Screening O=C(Nc1nc(-c2ccco2)c(-c2ccco2)s1)c1ccc(F)cc1F returned hIAP activ 0.92, mIAP inh 51*, mIAP activ 0.49, hIAP block 8 and mIAP inh conf 60*.
`Cc1sc2nc(SCC(=O)Nc3cccc(S(N)(=O)=O)c3)[nH]c(=O)c2c1C` gave hIAP activ 0.97, mIAP inh 51*, mIAP activ 0.49, hIAP block 3 and mIAP inh conf 62*.
For O=C(Nc1cccc(Cl)c1)Nc1cccc(Cl)c1 the results were hIAP activ 1.1, bIAP activator 1.2, mIAP inh -163, mIAP activ 2.6*, hIAP block -9, bIAP inh -16 and mIAP inh conf -221.
Screening O=S(=O)(c1ccc(NC(=S)N/N=C/c2ccc(O)c(O)c2)cc1)N1CCOCC1 returned hIAP activ 0.66, mIAP inh 70*, mIAP activ 0.29, hIAP block 34 and mIAP inh conf 76*.
Screening Cc1ccc(S(=O)(=O)N2CCC(C(=O)Nc3ccc(C(C)C)cc3)CC2)cc1 returned hIAP activ 1, mIAP inh inactive, mIAP activ 6.6*, hIAP block -5 and mIAP inh conf -249.
For O=C(Cc1nnc(NC(=O)c2ccccc2)s1)N/N=C\c1ccc(O)c(O)c1 the results were hIAP activ 1.1, mIAP inh 73*, mIAP activ 0.27, hIAP block -6 and mIAP inh conf 79*.
Screening CC(C)NC(=O)N(C)C[C@H]1Oc2ccc(NC(=O)Nc3ccc4c(c3)OCO4)cc2C(=O)N([C@H](C)CO)C[C@@H]1C returned hIAP activ 1.2, mIAP inh -25, mIAP activ 1.3 and hIAP block -18.
Screening O=C1CNC(=S)N1CCc1ccc(O)c(O)c1 returned hIAP activ 0.86, mIAP inh 77*, mIAP activ 0.23, hIAP block 14 and mIAP inh conf 81*.
Screening Cc1c(NC(=O)COc2cccc(Cl)c2Cl)c(=O)n(-c2ccccc2)n1C returned hIAP activ 1.2, mIAP inh 0, mIAP activ 0.99 and hIAP block -16.
CCCn1c(C)cc(C(=O)COc2ccc(-c3nnco3)cc2)c1C was read as hIAP activ 1.2, bIAP activator 0.8, mIAP inh -16, mIAP activ 1.2, hIAP block -17 and bIAP inh 16.
